Measured values published in ChEMBL document CHEMBL1140709, “Design, synthesis, and biological evaluation of (E)-styrylbenzylsulfones as novel anticancer agents” (J Med Chem, 2008).
Values belong to the molecule of their own block, whether it stands above or below them. Activity calls are given as the source filed them. The rule behind the calls is not given here.

Columns and labels:
[1] = test system: DLD-1; experiment: Antitumor activity against human DLD1 cells by trypan blue exclusion assay; type: functional, cell-based
Outline: (§1)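 Tumour cells were grown in DMEM or RPMI with 10% fetal bovine serum and 1 unit/mL penicillin-streptomycin. They were seeded in six-well dishes at 1.0 × 10⁵ cells/mL/well, and compound was added 24 h later over a range of concentrations. After 96 h of exposure, viable cells in duplicate wells were counted by trypan blue exclusion.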

[2] = Antitumor activity against human H157 cells by trypan blue exclusion assay; type: functional, cell-based; settings: NCI-H157; outline: as §1
[3] = test system: BT-20; experiment: Antitumor activity against human BT20 cells by trypan blue exclusion assay; type: functional, cell-based; outline: as §1
[4] = test system: DU-145; experiment: Antitumor activity against AR-negative human DU145 cells by trypan blue exclusion assay; type: functional, cell-based; outline: as §1
[5] = test system: BT-20; experiment: Antitumor activity against ER-negative human BT20 xenografted athymic NCR-nu/nu mouse at 50 mg/kg, ip every 2 days after 22 days; settings: route intraperitoneal
[6] = test system: AGS; experiment: Antitumor activity against human AGS cells by trypan blue exclusion assay; type: functional, cell-based; outline: as §1
[7] = Antitumor activity against human N417 cells by trypan blue exclusion assay; type: functional, cell-based; outline: as §1
[8] = test system: BT-20; experiment: Antitumor activity against human BT20 xenografted athymic NCR-nu/nu mouse at 50 mg/kg, ip after 22 days
[9] = Antitumor activity against human H187 cells by trypan blue exclusion assay; type: functional, cell-based; settings: NCI-H187; outline: as §1
[10] = test system: SK-MEL-28; experiment: Antitumor activity against human SK-MEL-28 cells by trypan blue exclusion assay; type: functional, cell-based; outline: as §1
[11] = test system: A549; experiment: Antitumor activity against human A549 cells by trypan blue exclusion assay; type: functional, cell-based; outline: as §1
[12] = Antitumor activity against human RF48 cells by trypan blue exclusion assay; type: functional, cell-based; outline: as §1
[13] = test system: COLO 205; experiment: Antitumor activity against human COLO205 cells by trypan blue exclusion assay; type: functional, cell-based; outline: as §1
[14] = test system: CCRF-CEM; experiment: (§2) Antitumor activity against human CEM cells by trypan blue exclusion assay; type: functional, cell-based; outline: as §1
[15] = test system: OVCAR-3; experiment: Antitumor activity against human OVCAR-3 cells by trypan blue exclusion assay; type: functional, cell-based; outline: as §1
[16] = test system: T47D; experiment: Antitumor activity against ER-positive human T47D cells by trypan blue exclusion assay; type: functional, cell-based; outline: as §1
[17] = test system: MOLT-4; experiment: Antitumor activity against human MOLT4 cells by trypan blue exclusion assay; type: functional, cell-based; outline: as §1
[18] = test system: MIA PaCa-2; experiment: Antitumor activity against human MiaPaCa2 cells by trypan blue exclusion assay; type: functional, cell-based; outline: as §1
[19] = test system: Daudi; experiment: Antitumor activity against human Daudi cells by trypan blue exclusion assay; type: functional, cell-based; outline: as §1
[20] = Antitumor activity against human RF1 cells by trypan blue exclusion assay; type: functional, cell-based; outline: as §1
[21] = Antitumor activity against human MES-SA cells by trypan blue exclusion assay; type: functional, cell-based; outline: as §1
[22] = test system: MCF7; experiment: Antitumor activity against ER-positive human MCF7 cells by trypan blue exclusion assay; type: functional, cell-based; outline: as §1
[23] = Antitumor activity against human multidrug-resistant MES-SA/DX5 cells by trypan blue exclusion assay; type: functional, cell-based; outline: as §1
[24] = Antitumor activity against human U87 cells by trypan blue exclusion assay; type: functional, cell-based, U-87MG ATCC; settings: U-87 MG; outline: as §1
[25] = test system: PC-3; experiment: Antitumor activity against […] human PC3 cells by trypan blue exclusion assay; type: functional, cell-based; outline: as §1
[26] = test system: CCRF-CEM; experiment: as §2; type: functional, cell-based; outline: as §1; remark: listed apart in the source
[27] = test system: Raji; experiment: Antitumor activity against human Raji cells by trypan blue exclusion assay; type: functional, cell-based; outline: as §1
[28] = test system: HCT-15; experiment: Antitumor activity against human HCT15 cells by trypan blue exclusion assay; type: functional, cell-based; outline: as §1
[29] = test system: HUVEC; experiment: Cell cycle arrest in HUVEC cells by accumulation at G1 phase by FACS analysis; type: functional, cell-based; settings: Homo sapiens
Outline: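 HUVEC were exposed to 20 nM compound in medium with 10% fetal bovine serum. At 24 h intervals, cells were fixed, stained with propidium iodide and analysed for DNA content by flow cytometry.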

[30] = test system: CEM/C2; experiment: Antitumor activity against human multidrug-resistant CEM/C2 cells by trypan blue exclusion assay; type: functional, cell-based; outline: as §1
[31] = Antitumor activity against human Namalwa cells by trypan blue exclusion assay; type: functional, cell-based; settings: NAMALVA; outline: as §1
[32] = test system: BT-20; experiment: Antitumor activity against ER-negative human BT20 xenografted athymic NCR-nu/nu mouse at 25 mg/kg, ip for every 4 days after 22 days; settings: route intraperitoneal

SMILES: COc1ccc(CS(=O)(=O)/C=C/c2cc(OC)c(OC)c(OC)c2)cc1
IC50 [1]: > 20000 nM
IC50 [2]: > 20000 nM
IC50 [3]: > 20000 nM
IC50 [4]: > 20000 nM

SMILES: COc1ccc(CS(=O)(=O)/C=C/c2ccccc2OC)cc1
IC50 [1]: 7500 nM
IC50 [2]: 5000 nM
IC50 [3]: 5000 nM
IC50 [4]: 3500 nM

SMILES: COc1ccc(CS(=O)(=O)/C=C/c2ccc(C)cc2C)cc1
IC50 [1]: 15000 nM
IC50 [2]: 15000 nM
IC50 [3]: 15000 nM
IC50 [4]: 12000 nM

SMILES: COc1ccc(CS(=O)(=O)/C=C/c2cc(OC)cc(OC)c2)cc1
IC50 [1]: > 20000 nM
IC50 [2]: > 20000 nM
IC50 [3]: > 20000 nM
IC50 [4]: > 20000 nM

SMILES: COc1ccc(CS(=O)(=O)/C=C/c2c(OC)cccc2OC)cc1
IC50 [1]: 700 nM
IC50 [2]: 700 nM
IC50 [3]: 400 nM
IC50 [4]: 250 nM

Second part, led by results:

IC50 [1]: 15000 nM
IC50 [3]: 15000 nM
IC50 [4]: 10000 nM
SMILES: COc1cc(OC)c(/C=C/S(=O)(=O)Cc2ccc(C(=O)O)cc2)c(OC)c1
IC50 [2]: 17500 nM

IC50 [1]: > 20000 nM
IC50 [3]: > 20000 nM
IC50 [4]: > 20000 nM
SMILES: COc1ccc(CS(=O)(=O)/C=C/c2cc(OC)ccc2OC)cc1
IC50 [2]: > 20000 nM

IC50 [1]: 40 nM
IC50 [6]: 20 nM
IC50 [10]: 40 nM
IC50 [11]: 20 nM
IC50 [13]: 15 nM
IC50 [14]: 30 nM
IC50 [15]: 8 nM
IC50 [16]: 25 nM
IC50 [17]: 9 nM
IC50 [18]: 8 nM
IC50 [3]: 20 nM
IC50 [19]: 8 nM
IC50 [22]: 3 nM
IC50 [25]: 30 nM
IC50 [26]: 30 nM
IC50 [27]: 9 nM
IC50 [28]: 20 nM
IC50 [4]: 25 nM
SMILES: COc1ccc(CS(=O)(=O)/C=C/c2c(OC)cc(OC)cc2OC)cc1
Activity [5]: 67.5 mm3
IC50 [7]: 8 nM
Activity [8]: Active
IC50 [2]: 30 nM
IC50 [9]: 15 nM
IC50 [12]: 10 nM
IC50 [20]: 8 nM
IC50 [21]: 10 nM
IC50 [23]: 10 nM
IC50 [24]: 40 nM
Activity [29]: Active
IC50 [30]: 10 nM
IC50 [31]: 15 nM
Activity [32]: 74 mm3
